# Experimental data gathered from unrelated publications.
# Protocols differ between the studies behind these lines.
# Target: Serine/threonine-protein kinase NIM1 (NIM1K, Homo sapiens, UniProt Q8IY84)
Structure (SMILES),test,setting,remaining binding [%]
O=C(NCC1CCOCC1)c1n[nH]cc1NC(=O)c1c(F)cccc1F,"binding, competition with immobilised ligand",1 µM,97
COc1cnc(Nc2cccc(S(N)(=O)=O)c2)nc1N1CCN(c2ccccc2)CC1,"binding, competition with immobilised ligand",1 µM,71
C[C@@H](c1ccc(-n2cnc3c(N)ncnc32)cc1)N1CCc2nn(C)c(Cc3ccccc3)c2C1=O,"binding, competition with immobilised ligand",0.1 µM,67
O=C(c1ccc(Nc2ncc(Cl)c(-c3cc4ccccc4s3)n2)cc1)N1CCC(N2CCCC2)CC1,"binding, competition with immobilised ligand",1 µM,20
COc1cccc(CNC(=O)c2nc3scc(COCc4ccc(C(=O)O)cc4)c3c(=O)[nH]2)c1,"cell-free assay, competition with immobilised ligand",1 µM,100
O=C(NCCCN1CCOCC1)c1ccc(Nc2nccc(-c3cc4ccccc4s3)n2)cc1,"binding, competition with immobilised ligand",1 µM,86
CS(=O)(=O)c1cc(C2(NC(=O)c3cncc4c3cnn4-c3ccc(F)cc3)CC2)ccn1,"cell-free assay, competition with immobilised ligand",1 µM,56
COc1cnc(Nc2cccc(S(N)(=O)=O)c2)nc1N1CCN(c2ccccc2)C(=O)C1,"binding, competition with immobilised ligand",1 µM,87
FC(F)(F)Oc1cccc(-c2cnc3ccc(-c4ccncc4)nn23)c1,"cell-free assay, competition with immobilised ligand",5 µM,87
CS(=O)(=O)NCC[C@H](NC(=O)c1cncc2c1cnn2-c1ccc(F)cc1)c1ccnc(S(C)(=O)=O)c1,"cell-free assay, competition with immobilised ligand",1 µM,100
N[C@@H]1CCN(c2nccc(-c3cnn4ncccc34)n2)C1,binding,1 µM,79
Cc1nc(C2CCN(C(=O)c3ccc(OC(F)(F)F)cc3N)CC2)c2ncc(N3CCN(C)CC3)cc2n1,"cell-free assay, competition with immobilised ligand",1 µM,89
CN(C)c1ncc(F)c(-c2cnn3ncccc23)n1,binding,1 µM,69
CC1=C(C#N)[C@@H](c2ccc3[nH]nc(C)c3c2)C(C#N)=C(c2ccc(Cl)cc2)N1,"cell-free assay, competition with immobilised ligand",1 µM,100
CC1CCCN1c1nccc(-c2cnn3ncccc23)n1 (stereo not shown),binding,1 µM,95
CS(=O)(=O)N1CCCC(NC(=O)[C@H](CCC2CCCCC2)NC(=O)c2ccc(CNC(=O)c3cnc4ccccn34)cc2)C1 (stereo partly shown),"cell-free assay, competition with immobilised ligand",0.1 µM,64
C[C@H]1CCN(c2nccc(-c3cnn4ncccc34)n2)C1,binding,1 µM,82
CC(=O)C1=C(C)N(c2cccc(C(F)(F)F)c2)C(=O)N[C@@H]1c1ccc(C#N)nc1,"cell-free assay, competition with immobilised ligand",1 µM,83.5
CN(C)c1nccc(-c2cnc3ncccn23)n1,binding,1 µM,67
Cc1cnc(Nc2ccc(C(=O)N3CCC(N4CCCC4)CC3)cc2)nc1-c1cc2ccccc2s1,"binding, competition with immobilised ligand",1 µM,22
c1cnn2ncc(-c3ccnc(N4CCC45COC5)n3)c2c1,binding,1 µM,61
COc1ncc2cc3ccccc3nc2c1C#N,"cell-free assay, competition with immobilised ligand",5 µM,89
